Assay [1] has as its system Hamster. In words: Reversal of keratinized lesions in vitamin A deficient hamster tracheal organ culture assessed as cultures with keratin and keratohyaline granules at 0.1 uM after 7 days (reference value: 93%). The assay is classed as functional, Cricetinae, Trachea.
Assay [2] in a line: Increase in RNA content in mouse epidermal cells at 10 nM after 3 days. The assay is classed as functional. In outline: (§1)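 Mouse skin epidermal cell cultures grown 3 days with retinoid added from Me2SO stock (final Me2SO ≤1.0%); controls received equivalent Me2SO and no retinoid. RNA measured; value is percentage increase over control cultures; 6–9 cultures per concentration.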

Assay [3] in a line: Increase in RNA content in mouse epidermal cells at 1 nM after 3 days. The assay is classed as functional. In outline: as §1
Assay [4] in a line: Increase in RNA content in mouse epidermal cells at 0.1 uM after 3 days. The assay is classed as functional. The procedure, abridged: as §1
Assay [5] deals with Hamster. In words: Reversal of keratinized lesions in vitamin A deficient hamster tracheal organ culture assessed as cultures with keratin and keratohyaline granules at 10 nM after 7 days (reference value: 93%). The format is functional, Cricetinae, Trachea.
Assay [6] can be described thus: Increase in RNA content in mouse epidermal cells at 1 uM after 3 days. The assay is classed as functional. In outline: as §1
Assay [7] relates to Mus musculus. The assay is described as follows: Activity against chemically-induced skin papillomas in Swiss albino mouse assessed as change in total papilloma diameter at 80 mg/kg/day, ip administered five times per week for 2 weeks measured on day 14. The assay is classed as functional. Particulars: route intraperitoneal.
The species entered for assay [8] is Mus musculus. In words: Increase in protein content in mouse epidermal cells. The format is functional, cell-based. In outline:
(§2)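 Mouse skin epidermal cell cultures with retinoid added to the medium from Me2SO stock (final Me2SO ≤1.0%); controls given equivalent Me2SO; increase in DNA or protein content measured relative to cultures without retinoid.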

For assay [9], the species on record is Mus musculus. The assay is described as follows: Increase in DNA content in mouse epidermal cells. The format is functional, cell-based. In outline: as §2
The test system of assay [10] is Mus musculus. The assay is described as follows: Activity against chemically-induced skin papillomas in Swiss albino mouse assessed as change in total papilloma diameter at 40 mg/kg/day, ip administered five times per week for 2 weeks measured on day 14. The assay is classed as functional. Particulars: route intraperitoneal.
Assay [11] relates to Hamster. The assay is described as follows: Reversal of keratinized lesions in vitamin A deficient hamster tracheal organ culture assessed as cultures with keratin and keratohyaline granules at 1 nM after 7 days (reference value: 93%). The assay is classed as functional, Cricetinae, Trachea.
Assay [12] in a line: Increase in RNA content in mouse epidermal cells at 0.1 nM after 3 days. The assay is classed as functional. The procedure, abridged: as §1
In assay [13] the test system is Mus musculus. The assay is described as follows: Activity against chemically-induced skin papillomas in Swiss albino mouse assessed as change in total papilloma diameter at 160 mg/kg/day, ip administered five times per week for 2 weeks measured on day 14. The format is functional. Particulars: route intraperitoneal.
Assay [14] concerns Hamster. In words: Reversal of keratinized lesions in vitamin A deficient hamster tracheal organ culture assessed as cultures with keratin and keratohyaline granules at 1 uM after 7 days (reference value: 93%). The assay is classed as functional, Cricetinae, Trachea.
The subject of assay [15] is Mus musculus. In words: Activity against chemically-induced skin papillomas in Swiss albino mouse assessed as change in total papilloma diameter at 10 mg/kg/day, ip administered five times per week for 2 weeks measured on day 14. Particulars: route intraperitoneal. The format is functional.

The source made the active and inactive calls. No cut-off for these calls is given here.

Regarding `COC(=O)/C=C(C)/C=C/C=C(C)/C=C/C1=C(C)CCCC1(C)C` [RETINOIC ACID METHYL ESTER], the “Cultures with keratinized lesions” value with Hamster [1] turned out to be 0%. Besides, the Activity in assay [2] was determined as 25%; in assay [3], 8%; in assay [4], 75%; with Hamster [5], 0%; in [6] it was 126%.

As to `COC(=O)/C=C(\C)CC/C=C(C)/C=C/c1c(C)cc(OC)c(Cl)c1C`, the Activity in the assay with Mus musculus [7] worked out at 29%.

Turning to `COC(=O)/C=C(\C)CC/C=C(C)/C=C/C1=C(C)CCCC1(C)C`, the result in the assay listed under Mus musculus [8] and in the assay filed under Mus musculus [9] was Active. For the same compound, in the assay on Hamster [1], the “Cultures with keratinized lesions” value came out at 24%. In addition, the Activity in assay [2] is 9%; in assay [3], 3%; in [4] it was 5%; with Hamster [5] it was 83%; in the assay with Mus musculus [7], -13%; in assay [6], 21%.

Consider `CC1=C(/C=C/C(C)=C/C=C/C(C)=C/C(=O)O)C(C)(C)CCC1` [TRETINOIN], for which the Activity is listed as -55% in the assay on Mus musculus [10]; 100% in [2]; 68% in assay [3]; 3% in the assay with Hamster [5]; 0% with Hamster [11]; 19% in assay [12]. Further, the “Cultures with keratinized lesions” value in the assay on Hamster [1] is 0%.

`CCOC(=O)CC(C)/C=C/C=C(C)/C=C/C1=C(C)CCCC1(C)C` (stereo not drawn): the outcome in the assay filed under Mus musculus [8] and in the assay listed under Mus musculus [9] was Active. Further, the “Cultures with keratinized lesions” value with Hamster [1] is reported as 12%. Besides, the Activity in assay [2] was 12%; in assay [3], 12%; in assay [4], 13%; in the assay with Hamster [5] it was 83%; in the assay with Mus musculus [13], -14%; in [6] it was 69%.

With `CCOC(=O)/C=C(C)/C=C/C=C(C)/C=C/C1=C(C)CCCC1(C)C`, the “Cultures with keratinized lesions” value in the assay on Hamster [1] came out at 0%. Further, the Activity in assay [2] is 57%; in [3] it was 23%; in assay [4], 102%; with Hamster [5] it was 0%; with Mus musculus [7], -47%; in assay [6], 123%.

With `COc1cc(C)c(/C=C/C(C)=C/C=C/C(C)=C/C(=O)O)c(C)c1C` [ACITRETIN], the Activity in the assay on Hamster [14] was 0%; in the assay on Hamster [5], 35%; in the assay on Hamster [11] it was 100%; in the assay on Mus musculus [15], -43%. Further, the “Cultures with keratinized lesions” value in the assay on Hamster [1] is 0%.

With `COC(=O)/C=C(\C)CC/C=C(C)/C=C/c1c(C)cc(C)c(Cl)c1C`, the Activity with Mus musculus [7] is 29%.

As for `CC1=C(/C=C/C(C)C/C=C/C(C)=C/C(=O)O)C(C)(C)CCC1` (racemic), the result in the assay filed under Mus musculus [8] and in the assay filed under Mus musculus [9] was Active. In addition, the “Cultures with keratinized lesions” value in the assay with Hamster [1] was found to be 52%. For the same compound, the Activity in [2] is given as 28%; in [3], 3%; in [4], 29%; with Hamster [5], 96%; in assay [6], 118%.

Consider `COc1cc(C)c(/C=C/C(C)=C/CC/C(C)=C/C(=O)O)c(C)c1C`, for which the Activity is 0% with Hamster [14], 86% in the assay on Hamster [5], -17% with Mus musculus [7] and -66% in the assay on Mus musculus [13]. In addition, the “Cultures with keratinized lesions” value in the assay with Hamster [1] amounted to 44%.

Turning to `CC1=C(CC/C(C)=C/C=C/C(C)=C/C(=O)O)C(C)(C)CCC1`, the outcome in the assay filed under Mus musculus [8] and in the assay listed under Mus musculus [9] was Active. Further, in the assay on Hamster [1], the “Cultures with keratinized lesions” value was determined as 0%. The Activity is 82% in [2]; 1% in [3]; 115% in assay [4]; 25% in the assay with Hamster [5]; -33% in the assay on Mus musculus [7]; 106% in [6].

As for `CC(/C=C/C1C(C)CCCC1(C)C)=C\C=C\C(C)=C\C(=O)O` (stereo not drawn), the “Cultures with keratinized lesions” value in the assay on Hamster [1] was determined as 0%. In addition, the Activity is 0% in the assay with Hamster [5], 6% in the assay with Hamster [11] and -9% in the assay on Mus musculus [15].

With `COC(=O)/C=C(C)/C=C/C=C(\C)CCc1c(C)cc(OC)c(Cl)c1C`, the Activity with Mus musculus [7] worked out at 1%.

As for `COc1cc(C)c(CC/C(C)=C/C=C/C(C)=C/C(=O)O)c(C)c1C`, the Activity in the assay on Hamster [14] is reported as 0%; with Hamster [5], 85%; with Mus musculus [7] it was -35%. For the same compound, the “Cultures with keratinized lesions” value in the assay with Hamster [1] is recorded as 63%.

For the compound `CC1=C(CC/C(C)=C/C=C/C(C)=C\C(=O)O)C(C)(C)CCC1`, in the assay with Mus musculus [7], the Activity was -28%.

Regarding `COC(=O)/C=C(C)/C=C/C=C(\C)CCc1c(C)cc(N(C)C)cc1C`, in the assay with Mus musculus [7], the Activity is listed as 20%.

The record behind these values is ChEMBL document CHEMBL3243931, “Dihydroretinoic acids and their derivatives. Synthesis and biological activity” (1977).
